The results in this text go back to ChEMBL document CHEMBL4706645, “The discovery of novel small molecule allosteric activators of aldehyde dehydrogenase 2” (Eur J Med Chem, 2021).

As a reminder, the EC50 is the midpoint of the concentration-response curve.

Structures are written as SMILES. Active and inactive are the calls of the source. The rule behind the calls is not given here.

In the first assay the test system is Rattus norvegicus. Briefly: Protection against middle cerebral artery occlusion-induced Sprague-Dawley rat model of ischemic stroke-like event assessed as reduction in brain infarct size at 50 ug, icv pretreated for 5 mins followed by MCAO surgery for 2 hrs and subsequent reperfusion for 24 hrs by TCC staining based assay. The following applies: dose 50.0 µg, time 26.08333 hrs. Format: functional, organism-based.
Turning to `O=C(NCc1ccc2c(c1)OCO2)c1c(Cl)cccc1Cl`, the result was Active.

For a further assay, the target named is T1, Aldehyde dehydrogenase, mitochondrial (Homo sapiens, UniProt P05091).
T1 sequence (P05091 whole entry): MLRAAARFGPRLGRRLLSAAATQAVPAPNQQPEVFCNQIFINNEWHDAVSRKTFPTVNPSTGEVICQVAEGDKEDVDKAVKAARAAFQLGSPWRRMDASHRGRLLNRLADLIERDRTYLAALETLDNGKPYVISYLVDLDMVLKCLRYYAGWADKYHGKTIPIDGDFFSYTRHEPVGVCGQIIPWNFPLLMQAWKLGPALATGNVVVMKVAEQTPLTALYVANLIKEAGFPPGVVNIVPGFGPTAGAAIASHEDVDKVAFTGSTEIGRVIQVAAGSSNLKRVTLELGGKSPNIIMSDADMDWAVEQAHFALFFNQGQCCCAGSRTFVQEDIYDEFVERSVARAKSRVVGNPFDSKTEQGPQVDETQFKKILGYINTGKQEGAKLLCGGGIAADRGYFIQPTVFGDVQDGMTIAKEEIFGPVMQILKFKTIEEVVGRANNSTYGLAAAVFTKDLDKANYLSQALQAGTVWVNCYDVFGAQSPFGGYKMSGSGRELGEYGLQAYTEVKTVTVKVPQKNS
Briefly: Allosteric activation of recombinant human full-length ALDH2 (18 to 517 residues) expressed in Escherichia coli using acetaldehyde as substrate measured after 3 hrs in presence of NAD+ by […].
Conditions: not given
An outline of the steps: (§1)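 Read-out is absorbance at 450 nm, taken at room temperature. Starting concentrations are 5 mg/ml ALDH2, 25 mM acetaldehyde and 1 mM NAD+. Activity is the change in absorbance per minute (SlopeOD450). Maximum fold activation is calculated from ALDH2 activity with compound and corrected by the activity of the Alda-1 reference.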
Regarding `COc1ccc(CNc2ccc(N3CCOCC3)c(C(=O)NCC3CC3)c2)cc1F`, the EC50 was determined as 17.9 µM.

In the case of `O=C(NCc1ccc2c(c1)OCO2)c1c(Cl)cccc1Cl`, the EC50 is 4.3 µM.

A further assay addresses T2, Aldehyde dehydrogenase, mitochondrial (Homo sapiens) (UniProt P05091).
T2 sequence (whole entry): T1 sequence (P05091 whole entry)
The experiment in a line: Allosteric activation of recombinant human full-length ALDH2 (18 to 517 residues) expressed in Escherichia coli at 100 uM using acetaldehyde as substrate measured after 3 hrs in presence of NAD+ by […] relative to Alda-1.
Conditions: not given
An outline of the steps:
as §1
For the compound `COc1ccc(CNc2ccc(N3CCC(F)(F)CC3)c(C(=O)NCC3CC3)c2)cc1F`, the fold change (FC) was determined as 12%.

On to `COc1ccc(CNc2ccc(N3CCCCC3)c(C(=O)NCC3CC3)c2)cc1F`, for which the “fold change (FC)” value is “inactive”.

Take `Clc1ccc(NCc2ccc3c(c2)OCO3)cc1Cl`: the “fold change (FC)” value was “inactive”.

As to `COc1ccc(C(=O)Nc2ccc(N3CCOCC3)c(C(=O)NCC3CC3)c2)cc1F`, the “fold change (FC)” value was “inactive”.

Regarding `O=C(O)c1cc(NCc2ccc3c(c2)OCO3)ccc1Cl`, the “fold change (FC)” value is “inactive”.

Regarding `COc1ccc(CN(C(C)=O)c2ccc(N3CCOCC3)c(C(=O)NCC(C)(C)O)c2)cc1F`, the “fold change (FC)” value was “inactive”.

Consider `COc1ccc(CN(C(C)=O)c2ccc(N3CCOCC3)c(C(=O)NCC3(O)CC3)c2)cc1F`, for which the “fold change (FC)” value is “inactive”.

In the case of `Fc1ccc(NCc2ccc3c(c2)OCO3)cc1`, the “fold change (FC)” value is “inactive”.

For `COc1ccc(CN(C)c2ccc(N3CCOCC3)c(C(=O)NCC3CC3)c2)cc1F`, the “fold change (FC)” value is “inactive”.

Regarding `O=C(CCC(=O)OCC(=O)c1ccccc1Cl)Nc1ccc(Cl)cc1`, the fold change (FC) was 6%.

For `COc1ccc(CNc2ccc(N3CCC(F)CC3)c(C(=O)NCC3CC3)c2)cc1F`, the “fold change (FC)” value was “inactive”.

For `COc1ccc(CNc2ccc(-c3ccccc3)c(C(=O)NCC3CC3)c2)cc1F`, the fold change (FC) came to 3%.

For the compound `Clc1cc(NCc2ccc3c(c2)OCO3)ccc1N1CCOCC1`, the “fold change (FC)” value was “inactive”.

With `O=C(O)c1cc(NCc2ccc3c(c2)OCO3)ccc1N1CCOCC1`, the fold change (FC) came to 23%.

`O=C(O)c1cc(NCc2ccc(Cl)c(Cl)c2)ccc1N1CCOCC1`: the fold change (FC) was 9%.

The same assay, now with this note: filed as activator.
For `COc1ccc(CNc2ccc(N3CCOCC3)c(C(=O)NCC(C)(C)F)c2)cc1F`, the fold change (FC) stood at 101%.

Consider `COc1ccc(CNc2ccc(C3CCOCC3)c(C(=O)NCC3CC3)c2)cc1F`, for which the fold change (FC) amounted to 53%.

Take `CNC(=O)c1cc(NCc2ccc(OC)c(F)c2)ccc1N1CCOCC1`: the fold change (FC) was 52%.

As for `COc1ccc(CNc2ccc(N3CCOCC3)c(C(=O)NC3CC3)c2)cc1F`, the fold change (FC) was 94%.

In the case of `COc1ccc(CNc2ccc(N3CCOCC3)c(C(=O)NCC(C)(C)O)c2)cc1F`, the fold change (FC) is 120%.

Take `COc1ccc(CNc2cccc(C(=O)NCC3CC3)c2)cc1F`: the fold change (FC) came out at 56%.

For `COc1ccc(CNc2ccc(N3CCC(O)CC3)c(C(=O)NCC3CC3)c2)cc1F`, the fold change (FC) stood at 80%.

For the compound `COc1ccc(CNc2ccc(N3CCOCC3)c(C(=O)NCC3CC3)c2)cc1F`, the fold change (FC) is 104%.

With `COc1ccc(CNc2ccc(N3CCOCC3)c(C(=O)NCC3CCCCC3)c2)cc1F`, the fold change (FC) was 80%.

With `CCOC(=O)c1cc(NCc2ccc3c(c2)OCO3)ccc1N1CCOCC1`, the fold change (FC) was 64%.

With `COc1ccc(CNc2ccc(N3CCOCC3)c(C(=O)NCC(C)(C)C)c2)cc1F`, the fold change (FC) was 59%.

Take `COc1ccc(CNc2ccc(N3CCOCC3)c(C(=O)NCC3CCC3)c2)cc1F`: the fold change (FC) was determined as 41%.

`CCCNC(=O)c1cc(NCc2ccc(OC)c(F)c2)ccc1N1CCOCC1`: the fold change (FC) is 97%.

For the compound `CCNC(=O)c1cc(NCc2ccc(OC)c(F)c2)ccc1N1CCOCC1`, the fold change (FC) came to 63%.

Consider `COc1ccc(CNc2ccc(N3CCOCC3)c(C(=O)N3CCCCC3)c2)cc1F`, for which the fold change (FC) amounted to 66%.

Take `COc1ccc(CNc2ccc(N3CCOCC3)c(C(=O)NCC3(O)CC3)c2)cc1F`: the fold change (FC) amounted to 97%.

For `COc1ccc(CNc2ccc(N3CCOCC3)c(C(=O)NCC3CCCC3)c2)cc1F`, the fold change (FC) was found to be 51%.

Consider `COc1ccc(CNc2ccc(N3CCOCC3)c(C(=O)NCC(C)C)c2)cc1F`, for which the fold change (FC) turned out to be 92%.

The next assay has as its system Rattus norvegicus. Briefly: Protection against middle cerebral artery occlusion-induced Sprague-Dawley rat model of ischemic stroke-like event assessed as reduction in brain infarct size at 64 ug, icv pretreated for 5 mins followed by MCAO surgery for 2 hrs and subsequent reperfusion for 24 hrs by TCC staining based assay relative to control. The assay is classed as functional. The arrangement: scale not given: the % may be the effect or the level left. The conditions noted are these: dose 64 µg; time 26.0833 hrs; 26.08 h.
Consider `COc1ccc(CNc2ccc(N3CCOCC3)c(C(=O)NCC3CC3)c2)cc1F`, for which the Activity was 70%.
